Rows were chosen to be rich in hits. Some 2.9% of all compounds tested hit in one or more screens of this group.
FGF22 binding: shifts melting point of recombinant human FGF22; Q9HCT0; recombinant FGF22 thermal shift, SYPRO orange fluorescence; percent of sucrose octasulfate shift, DMSO zero; activity (Tm shift, normalised), % at 9.99 µM; 340,000 tested, 1.5% active; AID 651658;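 active = mean Tm shift, scaled 0 neutral to 100 positive control, at about 1.3% or above, every replicate too, limit read from the data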
Target sequence (Q9HCT0 whole entry, looked up): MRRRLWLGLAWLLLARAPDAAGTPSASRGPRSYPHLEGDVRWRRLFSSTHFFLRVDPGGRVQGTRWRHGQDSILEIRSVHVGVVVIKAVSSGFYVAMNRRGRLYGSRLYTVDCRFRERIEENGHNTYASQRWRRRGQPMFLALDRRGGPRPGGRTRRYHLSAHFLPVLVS
rRNA inh HTS: selective bacterial rRNA inhibition in E. coli | E. coli WT GFP vs humanized-ribosome RFP mutants, fluorescence, 24 h; stronger effect = lower value; DMSO median 0, no signal -100 | 350,000 tested, 1.6% active | AID 720706 | GFP signal change (wild-type ribosome), % (test concentration not listed);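 active = significant combined selectivity score with lowered wild-type GFP, culture density cut under 30%, mutant RFP and density less affected; inactive = any of these conditions unmet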
Vif inh: HIV Vif inhibition; HEK293T cells, Vif self-association by quenched fluorescence, imaging, 24 h; 340,000 tested, 0.35% active; inhibition, % at 7.49 µM; in the data active = inhibition above about 50%, passing the limit was not always enough
PglD inh: PglD (C. jejuni) enzyme inhibition | AID 602405 | 360,000 tested, 0.098% active | inhibition, % at 12.5 µM | purified PglD enzyme, DTNB colorimetric CoA detection; in the data active = inhibition above about 16%, passing the limit was not always enough
Cneo AK release: Cryptococcus neoformans lysis via adenylate kinase release. AID 651654. lysis activity, % at 15 µM. 360,000 tested, 0.2% active. C. neoformans lysis, adenylate kinase release luminescence, 4 h; normalised: neutral wells 0, clomiphene wells 100;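 active = mean lysis activity across replicates of at least 80%, whatever share of replicates individually reach that level; inactive = mean lysis activity below 80%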
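Material: C. neoformans cells; Schedule: 4 h static compound exposure, 37 °C, read 1 h post-reagent; Measured by: adenylate kinase release luminescence; Read-out: signal increase indicating cell lysis; Controls: Clomiphene as positive lysis control.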
PGC1a acetyl inh: PGC1a acetylation modulation, inhibitor mode | U2OS PGC1a acetylation, AlphaScreen anti-acetyl-lysine; with virally co-expressed GCN5 acetyltransferase | inhibition, % at 15.6 µM | 350,000 tested, 0.17% active;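 active = every replicate shows inhibition of at least 40%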;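 also: 0% = neutral control wells and 100% = positive control wells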
Numbers without * were called inactive; / = not tested or not shown.

SMILES	FGF22 binding	rRNA inh HTS	Vif inh	PglD inh	Cneo AK release	PGC1a acetyl inh
CCOC(=O)[C@]12CCC=C1N(Cc1ccco1)C(=O)[C@H](CC(=O)NCc1ccc(C)o1)C2	43*	11	/	/	/	/
Cc1ccc(C2CC(c3cccs3)=NN2C(=O)c2ccc(Br)o2)cc1 (configuration not stated)	/	/	-2	-2	200*	12
CO[C@@H]1CN(C)C(=O)c2cc(NC(=O)c3cnccn3)ccc2OC[C@@H](C)NC[C@H]1C	0	1	/	-2	1	-11
O=C(CCN1CCCCC1)NCC[C@H]1CC[C@H](NS(=O)(=O)c2cccc(F)c2)[C@H](CO)O1	0	2	/	-1	-1	-12
CCc1ccc2oc(C(=O)NCCc3ccc(S(N)(=O)=O)cc3)cc(=O)c2c1	0	-34*	6	18	-1	-3
COc1ccc(CC(=O)OCC(=O)Nc2cc(S(=O)(=O)N3CCOCC3)ccc2N2CCCC2)cc1	43*	2	3	/	/	-9
COc1ccc(-c2nc3ccccc3nc2-c2ccccc2)cc1	0	-23	3	0	1	8
CO[C@H]1CN(C)C(=O)c2ccc(NC(C)=O)cc2OC[C@H](C)NC[C@@H]1C	0	0	/	3	2	10
Cc1ccc(NC(=O)CC2SC(=NCC3CCCO3)NC2=O)cc1Cl (configuration not stated)	/	/	87*	/	/	/
O=C(C[C@H]1CC[C@H]2[C@@H](COC[C@H](O)CN2Cc2cc(F)cc(F)c2)O1)Nc1nccs1	0	-3	/	4	96*	-24
COc1ccc(C(Nc2ccccn2)c2c(NC(=O)c3ccco3)sc(C)c2C)cc1OC (configuration not stated)	44*	/	-10	-3	-2	-3
CCOc1ccccc1C1C2=C(COC2=O)Nc2cc3c(cc21)OCO3 (configuration not stated)	41	-24*	81*	/	/	/
O=C(Nc1cccc(F)c1)N[C@@H]1CC[C@@H](CCNS(=O)(=O)c2cccc(Cl)c2)O[C@@H]1CO	1	-8	/	-151	1	-9
Cc1noc(C)c1S(=O)(=O)Nc1ccc2c(c1)C(=O)N([C@H](C)CO)C[C@@H](C)[C@@H](CN(C)CC1CCCCC1)OCCCC[C@H](C)O2	0	-2	/	5	-2	/
N#Cc1ccc(C(=O)OCC(=O)Nc2cccc(S(=O)(=O)N3CCCCC3)c2)cc1	-1	-3	-3	-6	-2	-5
C[C@H]1CCCCO[C@@H](CN(C)C(=O)c2ccccc2)[C@@H](C)CN([C@@H](C)CO)C(=O)c2cc(NS(=O)(=O)c3ccc(Cl)cc3)ccc2O1	0	-1	/	-1	0	6
CCOc1cc(CO)cc(Br)c1OCC(=O)Nc1ccccc1C	43*	-17	-12	7	1	/
Cc1c(-n2c(SCC(=O)NC(C)C(C)C)nc3ccccc3c2=O)c(=O)n(-c2ccccc2)n1C (configuration not stated)	43*	4	-5	/	/	/
COc1cccc(C(=O)Nc2ccc3c(c2)C(=O)N(C)C[C@@H](OC)[C@H](C)CN(CC2CC2)[C@H](C)CO3)c1	0	0	/	1	-5	-10
O=C(NC(=S)Nc1ccc2ncccc2c1)c1ccccc1	0	-21*	-3	0	-2	1
Cc1cccc(C)c1Nc1nnc(SC/C(O)=C(\C#N)c2nc3ccccc3[nH]2)s1	0	-34*	-5	-2	5	-5
Cc1cc(NC(=O)c2ccc(N3C(=O)CCC3=O)cc2)no1	/	/	14	1	-1	6
COc1cccc(NC(=O)CCNS(=O)(=O)c2cccc3nsnc23)c1	44*	-8	9	/	/	0
CC(C)(C)c1[nH]nc2c1C(c1ccco1)C(C#N)=C(N)O2 (configuration not stated)	44*	8	-2	/	/	/
CCC(=O)N1[C@H](CO)[C@@H](c2ccc(/C=C/c3ccccc3)cc2)C12CN(S(C)(=O)=O)C2	-1	1	/	/	/	-18
Cc1ccc2ncnc(Nc3ccc(C)c(C)c3)c2c1	0	-27*	-5	6	-1	5
COc1ccc(NC(=O)Nc2ccc3c(c2)C(=O)N([C@H](C)CO)C[C@H](C)[C@H](CN(C)S(=O)(=O)c2ccc(C)cc2)OCCCC[C@H](C)O3)cc1	/	-1	/	8	29	-7
CCOc1ccc2c(c1)[N+](C)(C)C(C)(C)C=C2C	/	-1	7	/	/	3

Assay outcomes from PubChem.
